Measured values from ChEMBL document CHEMBL1681705, “Optimisation of ITK inhibitors through successive iterative design cycles” (Bioorg Med Chem Lett, 2011).

Assays:
[1] = molecular target: Mitogen-activated protein kinase 1 (Homo sapiens) (UniProt P28482); assay: Inhibition of MAPK1 at 1 uM
Procedure, shortened: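 Single-point screen within a 108-kinase selectivity panel. Each kinase was tested with inhibitor at 0.1 and 1.0 micromolar, and activity was recorded as percent inhibition.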

[2] = molecular target: Mitogen-activated protein kinase 14 (Homo sapiens) (UniProt Q16539); assay: Inhibition of SAPK2a at 1 uM
[3] = molecular target: Serine/threonine-protein kinase 33 (Homo sapiens) (UniProt Q9BYT3); assay: Inhibition of STK33 at 0.1 uM; values are per cent of control
[4] = molecular target: T1, Mitogen-activated protein kinase kinase kinase 7 (Homo sapiens) (UniProt O43318); assay: Inhibition of TAK1 at 1 uM; values are per cent of control
T1 sequence (whole entry): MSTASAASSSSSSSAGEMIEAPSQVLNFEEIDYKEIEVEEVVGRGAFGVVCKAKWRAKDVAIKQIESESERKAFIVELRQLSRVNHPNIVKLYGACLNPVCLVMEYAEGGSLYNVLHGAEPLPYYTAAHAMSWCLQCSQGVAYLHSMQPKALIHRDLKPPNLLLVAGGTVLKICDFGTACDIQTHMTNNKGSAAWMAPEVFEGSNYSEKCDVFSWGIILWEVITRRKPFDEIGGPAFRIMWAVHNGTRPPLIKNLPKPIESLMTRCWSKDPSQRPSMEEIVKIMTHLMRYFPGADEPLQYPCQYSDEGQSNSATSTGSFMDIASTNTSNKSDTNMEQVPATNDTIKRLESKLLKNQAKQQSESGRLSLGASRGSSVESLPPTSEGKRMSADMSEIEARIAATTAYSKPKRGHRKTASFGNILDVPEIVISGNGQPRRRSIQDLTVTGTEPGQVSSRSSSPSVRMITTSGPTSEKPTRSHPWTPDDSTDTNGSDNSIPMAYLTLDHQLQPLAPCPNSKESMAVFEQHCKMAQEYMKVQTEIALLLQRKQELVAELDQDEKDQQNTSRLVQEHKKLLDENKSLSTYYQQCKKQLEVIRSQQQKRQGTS

[5] = molecular target: T2, Ephrin type-B receptor 1 (Homo sapiens) (UniProt P54762); assay: Inhibition of EphB1 at 1 uM; values are per cent of control
T2 sequence (whole entry): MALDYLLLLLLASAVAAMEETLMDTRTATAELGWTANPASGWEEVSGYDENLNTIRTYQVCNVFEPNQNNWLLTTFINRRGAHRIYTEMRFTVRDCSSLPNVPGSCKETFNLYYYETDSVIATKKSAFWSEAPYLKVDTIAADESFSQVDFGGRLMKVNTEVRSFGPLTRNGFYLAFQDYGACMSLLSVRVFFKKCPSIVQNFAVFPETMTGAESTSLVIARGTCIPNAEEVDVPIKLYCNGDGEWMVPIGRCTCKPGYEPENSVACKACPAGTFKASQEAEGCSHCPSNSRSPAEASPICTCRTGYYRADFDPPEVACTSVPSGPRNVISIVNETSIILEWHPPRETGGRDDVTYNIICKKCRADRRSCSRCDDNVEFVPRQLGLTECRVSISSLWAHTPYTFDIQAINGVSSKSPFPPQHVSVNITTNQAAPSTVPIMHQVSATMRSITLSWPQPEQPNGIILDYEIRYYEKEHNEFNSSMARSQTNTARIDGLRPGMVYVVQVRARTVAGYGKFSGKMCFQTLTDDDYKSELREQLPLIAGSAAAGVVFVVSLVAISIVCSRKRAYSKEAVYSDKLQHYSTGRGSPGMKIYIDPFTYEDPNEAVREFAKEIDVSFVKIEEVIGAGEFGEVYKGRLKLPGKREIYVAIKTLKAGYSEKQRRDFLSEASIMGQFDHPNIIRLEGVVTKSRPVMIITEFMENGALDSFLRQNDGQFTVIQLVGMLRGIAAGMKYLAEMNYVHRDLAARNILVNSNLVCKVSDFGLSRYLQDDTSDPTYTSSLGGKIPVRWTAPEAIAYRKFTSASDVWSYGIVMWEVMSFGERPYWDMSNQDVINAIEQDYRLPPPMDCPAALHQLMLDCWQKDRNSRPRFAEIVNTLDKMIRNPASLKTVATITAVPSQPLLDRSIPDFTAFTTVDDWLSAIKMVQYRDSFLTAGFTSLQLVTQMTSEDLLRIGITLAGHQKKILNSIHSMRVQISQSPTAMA

[6] = molecular target: Serine/threonine-protein kinase PAK 2 (Homo sapiens) (UniProt Q13177); assay: Inhibition of PAK2 at 1 uM; values are per cent of control
[7] = molecular target: T3, Cytoplasmic tyrosine-protein kinase BMX (Homo sapiens) (UniProt P51813); assay: Inhibition of Bmx at 0.1 uM; values are per cent of control
T3 sequence (whole entry): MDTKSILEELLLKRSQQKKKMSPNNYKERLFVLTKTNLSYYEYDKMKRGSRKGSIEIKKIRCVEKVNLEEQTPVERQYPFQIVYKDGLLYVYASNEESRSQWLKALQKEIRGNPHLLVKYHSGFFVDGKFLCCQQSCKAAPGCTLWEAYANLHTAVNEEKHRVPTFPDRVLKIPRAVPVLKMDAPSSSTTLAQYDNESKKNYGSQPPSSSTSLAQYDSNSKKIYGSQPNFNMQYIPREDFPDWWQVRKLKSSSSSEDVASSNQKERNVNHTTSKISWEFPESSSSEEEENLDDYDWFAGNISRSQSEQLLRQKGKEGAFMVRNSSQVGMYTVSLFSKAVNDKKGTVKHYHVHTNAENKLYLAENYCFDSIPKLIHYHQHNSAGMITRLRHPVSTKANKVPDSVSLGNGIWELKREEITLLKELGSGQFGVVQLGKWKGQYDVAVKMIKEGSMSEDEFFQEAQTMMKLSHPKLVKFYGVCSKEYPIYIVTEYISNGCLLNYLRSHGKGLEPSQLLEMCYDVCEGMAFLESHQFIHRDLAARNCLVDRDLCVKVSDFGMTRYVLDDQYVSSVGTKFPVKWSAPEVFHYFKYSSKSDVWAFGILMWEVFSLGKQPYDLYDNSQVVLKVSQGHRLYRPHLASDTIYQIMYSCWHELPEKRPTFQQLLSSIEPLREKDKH

[8] = molecular target: Tyrosine-protein kinase HCK (Homo sapiens) (UniProt P08631); assay: Inhibition of Hck at 0.1 uM; values are per cent of control
[9] = molecular target: Fibroblast growth factor receptor 2 (Homo sapiens) (UniProt P21802); assay: Inhibition of FGFR2 at 0.1 uM; values are per cent of control
Chain of Fibroblast growth factor receptor 2 (Homo sapiens) (P21802 22-821 limits assumed): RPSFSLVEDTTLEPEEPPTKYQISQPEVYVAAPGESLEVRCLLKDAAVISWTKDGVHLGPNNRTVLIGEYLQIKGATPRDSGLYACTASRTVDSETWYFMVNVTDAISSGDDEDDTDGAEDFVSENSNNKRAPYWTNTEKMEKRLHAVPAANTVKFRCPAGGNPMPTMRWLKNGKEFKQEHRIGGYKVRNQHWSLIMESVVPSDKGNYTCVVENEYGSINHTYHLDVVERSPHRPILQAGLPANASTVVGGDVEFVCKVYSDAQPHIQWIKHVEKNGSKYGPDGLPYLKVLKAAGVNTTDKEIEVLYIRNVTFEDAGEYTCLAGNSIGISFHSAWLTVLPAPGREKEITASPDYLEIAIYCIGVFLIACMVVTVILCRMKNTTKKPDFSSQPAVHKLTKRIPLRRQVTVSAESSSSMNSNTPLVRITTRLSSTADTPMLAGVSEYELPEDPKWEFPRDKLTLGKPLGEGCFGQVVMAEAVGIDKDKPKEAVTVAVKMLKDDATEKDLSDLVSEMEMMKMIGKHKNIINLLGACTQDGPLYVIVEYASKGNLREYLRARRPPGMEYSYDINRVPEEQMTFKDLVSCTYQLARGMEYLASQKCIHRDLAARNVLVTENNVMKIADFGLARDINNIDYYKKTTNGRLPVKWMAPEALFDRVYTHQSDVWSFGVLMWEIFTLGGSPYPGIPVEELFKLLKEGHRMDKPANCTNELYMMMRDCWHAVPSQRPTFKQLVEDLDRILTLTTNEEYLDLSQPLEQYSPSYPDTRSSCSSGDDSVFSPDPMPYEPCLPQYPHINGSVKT

Chain of Tyrosine-protein kinase HCK (Homo sapiens) (P08631 2-526 limits assumed): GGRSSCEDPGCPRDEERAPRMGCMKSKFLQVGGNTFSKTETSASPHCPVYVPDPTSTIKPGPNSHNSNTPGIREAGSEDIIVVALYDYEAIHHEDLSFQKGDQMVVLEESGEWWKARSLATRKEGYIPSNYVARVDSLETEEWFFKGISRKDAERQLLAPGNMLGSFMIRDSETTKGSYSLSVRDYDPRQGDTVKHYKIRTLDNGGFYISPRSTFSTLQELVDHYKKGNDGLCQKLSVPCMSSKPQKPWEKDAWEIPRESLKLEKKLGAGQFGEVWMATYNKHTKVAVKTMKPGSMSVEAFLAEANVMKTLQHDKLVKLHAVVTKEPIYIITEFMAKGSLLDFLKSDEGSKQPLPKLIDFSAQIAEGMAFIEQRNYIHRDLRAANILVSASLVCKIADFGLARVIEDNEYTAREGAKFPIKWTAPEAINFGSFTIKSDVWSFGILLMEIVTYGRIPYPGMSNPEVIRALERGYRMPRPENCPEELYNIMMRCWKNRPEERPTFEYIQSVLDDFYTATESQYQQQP
Chain of Mitogen-activated protein kinase 1 (Homo sapiens) (P28482 whole entry): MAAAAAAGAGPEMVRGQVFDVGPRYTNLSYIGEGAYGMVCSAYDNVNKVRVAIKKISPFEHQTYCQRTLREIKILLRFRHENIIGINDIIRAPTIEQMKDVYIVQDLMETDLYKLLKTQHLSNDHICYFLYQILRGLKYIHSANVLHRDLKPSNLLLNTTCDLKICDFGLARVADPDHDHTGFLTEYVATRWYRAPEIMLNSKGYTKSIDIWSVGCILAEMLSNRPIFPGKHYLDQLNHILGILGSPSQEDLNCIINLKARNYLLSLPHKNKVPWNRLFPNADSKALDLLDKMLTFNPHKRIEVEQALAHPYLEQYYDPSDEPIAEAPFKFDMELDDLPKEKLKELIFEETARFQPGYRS
Chain of Serine/threonine-protein kinase 33 (Homo sapiens) (Q9BYT3 whole entry, looked up): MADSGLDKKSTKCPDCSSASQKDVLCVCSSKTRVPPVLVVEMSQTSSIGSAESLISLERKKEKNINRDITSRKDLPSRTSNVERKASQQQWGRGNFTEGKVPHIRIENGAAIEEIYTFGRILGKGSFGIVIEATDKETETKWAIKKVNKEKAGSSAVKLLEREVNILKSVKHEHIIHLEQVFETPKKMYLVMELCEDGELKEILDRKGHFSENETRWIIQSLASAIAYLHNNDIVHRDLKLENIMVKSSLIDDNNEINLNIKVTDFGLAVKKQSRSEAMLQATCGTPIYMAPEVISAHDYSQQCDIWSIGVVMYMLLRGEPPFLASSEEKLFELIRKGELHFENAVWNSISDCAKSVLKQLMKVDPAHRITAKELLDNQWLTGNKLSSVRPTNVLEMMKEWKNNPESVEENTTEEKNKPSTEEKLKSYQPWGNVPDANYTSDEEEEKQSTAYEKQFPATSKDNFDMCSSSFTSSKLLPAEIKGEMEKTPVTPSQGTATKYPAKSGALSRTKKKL
Chain of Mitogen-activated protein kinase 14 (Homo sapiens) (Q16539 whole entry): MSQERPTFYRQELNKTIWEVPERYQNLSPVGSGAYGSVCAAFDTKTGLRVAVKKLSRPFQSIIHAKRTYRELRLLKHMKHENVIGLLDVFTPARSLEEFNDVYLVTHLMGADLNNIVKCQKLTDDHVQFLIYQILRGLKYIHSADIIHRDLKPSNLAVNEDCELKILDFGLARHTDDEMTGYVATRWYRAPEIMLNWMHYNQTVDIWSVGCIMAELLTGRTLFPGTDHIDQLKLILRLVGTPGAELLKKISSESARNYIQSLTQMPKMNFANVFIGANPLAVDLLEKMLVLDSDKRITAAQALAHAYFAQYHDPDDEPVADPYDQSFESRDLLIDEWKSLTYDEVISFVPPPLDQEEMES
Chain of Serine/threonine-protein kinase PAK 2 (Homo sapiens) (Q13177 whole entry): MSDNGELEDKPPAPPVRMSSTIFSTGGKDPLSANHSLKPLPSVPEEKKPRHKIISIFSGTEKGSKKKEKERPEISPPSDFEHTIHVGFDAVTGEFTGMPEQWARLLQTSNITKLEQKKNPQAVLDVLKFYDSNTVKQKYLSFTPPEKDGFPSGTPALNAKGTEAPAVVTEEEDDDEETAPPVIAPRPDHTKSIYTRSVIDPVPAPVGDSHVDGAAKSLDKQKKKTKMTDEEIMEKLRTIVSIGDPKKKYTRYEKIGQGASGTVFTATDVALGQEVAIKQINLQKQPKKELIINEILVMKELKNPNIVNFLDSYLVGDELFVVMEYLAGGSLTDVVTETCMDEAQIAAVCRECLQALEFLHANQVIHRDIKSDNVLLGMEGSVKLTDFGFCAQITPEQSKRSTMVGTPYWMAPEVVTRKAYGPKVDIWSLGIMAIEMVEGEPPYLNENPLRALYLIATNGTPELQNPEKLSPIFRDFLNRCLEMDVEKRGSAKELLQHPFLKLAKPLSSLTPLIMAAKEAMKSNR

SMILES	inhibition [1] [%]	inhibition [2] [%]	residual activity [3] [%]	residual activity [4] [%]	residual activity [5] [%]	residual activity [6] [%]	residual activity [7] [%]	residual activity [8] [%]	residual activity [9] [%]
Cc1ccc2cc(-c3n[nH]c4ccc(NC5CCNC5)cc34)[nH]c2c1 (stereo not drawn)	64	99	76	9	5	38	15	15	8
Cc1ccc2cc(-c3n[nH]c4ccc(NC5CCN(Cc6ccccc6)CC5)cc34)[nH]c2c1	84	97	13	35	12	72	45	61	51
